Assay results as given in ChEMBL document CHEMBL1121938, “Hypocholesterolemic and antiaggregatory properties of 2-hydroxytetronic acid redox analogues an their relationship to clofibric acid” (1982).

Test system: Rattus norvegicus
Experiment: Effect of compound was measured on serum alpha-lipoprotein in male Dawley rats at the dose of 0.4 mmol/kg (day+10).
Format: functional, organism-based
Procedure, shortened: (§1)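 Male Sprague-Dawley rats (180-210 g) fed a high-cholesterol diet for 1 week before and throughout dosing. Groups of n = 6 were dosed orally twice daily for 14 days in 0.25% methylcellulose, with vehicle controls. Rats were fasted 16-18 h before orbital bleeds on days -1, +4, +7 and +10, and by aortic exsanguination on day +14. Serum α-lipoprotein cholesterol was measured by polyanionic precipitation, in mg/dL ± SD.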

Structure (SMILES) | alpha-lipoprotein cholesterol [mg/dL]
NC1=C(O)C(=O)C(c2ccc(Cl)cc2)O1 (centres undefined) | 43.7
O=C1OC(c2ccc(Cl)cc2)C(=O)C1=O (centres undefined) | 29
CCOC(=O)C(C)(C)Oc1ccc(Cl)cc1 [CLOFIBRATE] | 51.7

Test system: Rattus norvegicus
Experiment: Effect of compound was measured on serum alpha-lipoprotein in male Dawley rats at the dose of 0.4 mmol/kg (day+4).
Format: functional, organism-based
Procedure, shortened: as §1

Structure (SMILES) | alpha-lipoprotein cholesterol [mg/dL]
NC1=C(O)C(=O)C(c2ccc(Cl)cc2)O1 (centres undefined) | 33.2
O=C1OC(c2ccc(Cl)cc2)C(=O)C1=O (centres undefined) | 32
CCOC(=O)C(C)(C)Oc1ccc(Cl)cc1 [CLOFIBRATE] | 38.5

Test system: Rattus norvegicus
Experiment: Effect of compound was measured on serum alpha-lipoprotein in male Dawley rats at the dose of 0.4 mmol/kg (day+7).
Format: functional, organism-based
Procedure, shortened: as §1

Structure (SMILES) | alpha-lipoprotein cholesterol [mg/dL]
NC1=C(O)C(=O)C(c2ccc(Cl)cc2)O1 (centres undefined) | 43
O=C1OC(c2ccc(Cl)cc2)C(=O)C1=O (centres undefined) | 30.5
CCOC(=O)C(C)(C)Oc1ccc(Cl)cc1 [CLOFIBRATE] | 52.7

Test system: Rattus norvegicus
Experiment: Effect of compound was measured on serum alpha-lipoprotein in male Dawley rats at the dose of 0.4 mmol/kg (day-1).
Format: functional, organism-based
Procedure, shortened: as §1

Structure (SMILES) | alpha-lipoprotein cholesterol [mg/dL]
NC1=C(O)C(=O)C(c2ccc(Cl)cc2)O1 (centres undefined) | 43.8
O=C1OC(c2ccc(Cl)cc2)C(=O)C1=O (centres undefined) | 40.3
CCOC(=O)C(C)(C)Oc1ccc(Cl)cc1 [CLOFIBRATE] | 44.4

Test system: Rattus norvegicus
Experiment: Effect of compound was measured on serum alpha-lipoprotein in male Dawley rats at the dose of 0.4 mmol/kg (day14).
Format: functional, organism-based
Procedure, shortened: as §1

Structure (SMILES) | alpha-lipoprotein cholesterol [mg/dL]
NC1=C(O)C(=O)C(c2ccc(Cl)cc2)O1 (centres undefined) | 38.8
O=C1OC(c2ccc(Cl)cc2)C(=O)C1=O (centres undefined) | 34.2
CCOC(=O)C(C)(C)Oc1ccc(Cl)cc1 [CLOFIBRATE] | 55

Test system: Rattus norvegicus
Experiment: Effect of compound was measured on serum total cholesterol in male Dawley rats at the dose of 0.4 mmol/kg (day+10).
Format: functional, organism-based
Procedure, shortened: (§2)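 Serum total cholesterol was measured enzymatically on a bichromatic analyzer. Serum was separated after clotting on ice (2000g, 10 min), held at 4 °C and assayed within 48 h. Rats were male Sprague-Dawley on a high-cholesterol diet, n = 6, dosed orally twice daily for 14 days in 0.25% methylcellulose (1.0 mL/100 g). They were fasted 16-18 h before each bleed. Results are in mg/dL ± SD.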

Structure (SMILES) | serum total cholesterol [mg/dL]
NC1=C(O)C(=O)C(c2ccc(Cl)cc2)O1 (centres undefined) | 344
O=C1OC(c2ccc(Cl)cc2)C(=O)C1=O (centres undefined) | 356
CCOC(=O)C(C)(C)Oc1ccc(Cl)cc1 [CLOFIBRATE] | 316

Test system: Rattus norvegicus
Experiment: Effect of compound was measured on serum total cholesterol in male Dawley rats at the dose of 0.4 mmol/kg (day+14).
Format: functional, organism-based
Procedure, shortened: as §2

Structure (SMILES) | serum total cholesterol [mg/dL]
NC1=C(O)C(=O)C(c2ccc(Cl)cc2)O1 (centres undefined) | 278
O=C1OC(c2ccc(Cl)cc2)C(=O)C1=O (centres undefined) | 217
CCOC(=O)C(C)(C)Oc1ccc(Cl)cc1 [CLOFIBRATE] | 302

Test system: Rattus norvegicus
Experiment: Effect of compound was measured on serum total cholesterol in male Dawley rats at the dose of 0.4 mmol/kg (day+4).
Format: functional, organism-based
Procedure, shortened: as §2

Structure (SMILES) | serum total cholesterol [mg/dL]
NC1=C(O)C(=O)C(c2ccc(Cl)cc2)O1 (centres undefined) | 138
O=C1OC(c2ccc(Cl)cc2)C(=O)C1=O (centres undefined) | 205
CCOC(=O)C(C)(C)Oc1ccc(Cl)cc1 [CLOFIBRATE] | 127

Test system: Rattus norvegicus
Experiment: Effect of compound was measured on serum total cholesterol in male Dawley rats at the dose of 0.4 mmol/kg (day+7).
Format: functional, organism-based
Procedure, shortened: as §2

Structure (SMILES) | serum total cholesterol [mg/dL]
NC1=C(O)C(=O)C(c2ccc(Cl)cc2)O1 (centres undefined) | 252
O=C1OC(c2ccc(Cl)cc2)C(=O)C1=O (centres undefined) | 377
CCOC(=O)C(C)(C)Oc1ccc(Cl)cc1 [CLOFIBRATE] | 209

Test system: Rattus norvegicus
Experiment: Effect of compound was measured on serum total cholesterol in male Dawley rats at the dose of 0.4 mmol/kg (day-1).
Format: functional, organism-based
Procedure, shortened: as §2

Structure (SMILES) | serum total cholesterol [mg/dL]
NC1=C(O)C(=O)C(c2ccc(Cl)cc2)O1 (centres undefined) | 193
O=C1OC(c2ccc(Cl)cc2)C(=O)C1=O (centres undefined) | 250
CCOC(=O)C(C)(C)Oc1ccc(Cl)cc1 [CLOFIBRATE] | 202

Test system: Rattus norvegicus
Experiment: Effect of compound was measured on serum total triglycerides in male Dawley rats at the dose of 0.4 mmol/kg (day+10).
Format: functional, organism-based
Procedure, shortened: (§3)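 Serum triglycerides were measured with an enzymatic triglyceride reagent on a bichromatic analyzer. Rats were male Sprague-Dawley (180-210 g) fed a high-cholesterol diet, n = 6 per group, dosed orally twice daily for 14 days in 0.25% methylcellulose or vehicle. They were fasted 16-18 h before blood collection on days -1, +4, +7, +10 (orbital plexus, light ether) and +14 (aorta). Analysis was repeated-measures ANOVA with Duncan's test.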

Structure (SMILES) | Serum total triglycerides [mg/dL]
NC1=C(O)C(=O)C(c2ccc(Cl)cc2)O1 (centres undefined) | 158
O=C1OC(c2ccc(Cl)cc2)C(=O)C1=O (centres undefined) | 151
CCOC(=O)C(C)(C)Oc1ccc(Cl)cc1 [CLOFIBRATE] | 196

Test system: Rattus norvegicus
Experiment: Effect of compound was measured on serum total triglycerides in male Dawley rats at the dose of 0.4 mmol/kg (day+14).
Format: functional, organism-based
Procedure, shortened: as §3

Structure (SMILES) | Serum total triglycerides [mg/dL]
NC1=C(O)C(=O)C(c2ccc(Cl)cc2)O1 (centres undefined) | 119
O=C1OC(c2ccc(Cl)cc2)C(=O)C1=O (centres undefined) | 105
CCOC(=O)C(C)(C)Oc1ccc(Cl)cc1 [CLOFIBRATE] | 155

Test system: Rattus norvegicus
Experiment: Effect of compound was measured on serum total triglycerides in male Dawley rats at the dose of 0.4 mmol/kg (day+7).
Format: functional, organism-based
Procedure, shortened: as §3

Structure (SMILES) | Serum total triglycerides [mg/dL]
NC1=C(O)C(=O)C(c2ccc(Cl)cc2)O1 (centres undefined) | 128
O=C1OC(c2ccc(Cl)cc2)C(=O)C1=O (centres undefined) | 164
CCOC(=O)C(C)(C)Oc1ccc(Cl)cc1 [CLOFIBRATE] | 169

Test system: Rattus norvegicus
Experiment: Effect of compound was measured on serum total triglycerides in male Dawley rats at the dose of 0.4 mmol/kg (day-1).
Format: functional, organism-based
Procedure, shortened: as §3

Structure (SMILES) | Serum total triglycerides [mg/dL]
NC1=C(O)C(=O)C(c2ccc(Cl)cc2)O1 (centres undefined) | 179
O=C1OC(c2ccc(Cl)cc2)C(=O)C1=O (centres undefined) | 268
CCOC(=O)C(C)(C)Oc1ccc(Cl)cc1 [CLOFIBRATE] | 266

Test system: Rattus norvegicus
Experiment: Effect of compound on liver CH levels in male Dawley rats at the dose of 0.4 mmol/kg
Format: functional
Set-up: unit: g/100 g wet liver
Procedure, shortened: (§4)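 Male Sprague-Dawley rats (180-210 g) were kept on a high-cholesterol diet for 1 week before and throughout treatment. Groups of n = 6 received drug in 0.25% methylcellulose orally twice daily for 14 days, or vehicle. After a 16-18 h fast, livers were excised at day +14 and homogenized in 0.1 M Tris-HCl pH 7.2 with 1.15% KCl. Lipids were extracted from 25% w/v homogenate and reported as g/100 g wet liver ± SD; groups compared by ANOVA and Duncan's test.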

Structure (SMILES) | Liver CH levels
NC1=C(O)C(=O)C(c2ccc(Cl)cc2)O1 (centres undefined) | 4.03
O=C1OC(c2ccc(Cl)cc2)C(=O)C1=O (centres undefined) | 4.9
CCOC(=O)C(C)(C)Oc1ccc(Cl)cc1 [CLOFIBRATE] | 3.58

Test system: Rattus norvegicus
Experiment: Effect of compound on liver TG levels in male Dawley rats at the dose of 0.4 mmol/kg
Format: functional
Set-up: unit: g/100 g wet liver
Procedure, shortened: as §4

Structure (SMILES) | Liver TG
NC1=C(O)C(=O)C(c2ccc(Cl)cc2)O1 (centres undefined) | 2.8
O=C1OC(c2ccc(Cl)cc2)C(=O)C1=O (centres undefined) | 3.76
CCOC(=O)C(C)(C)Oc1ccc(Cl)cc1 [CLOFIBRATE] | 1.84

Test system: not listed separately
Experiment: Effect of compound was measured on serum heparin-MnCl2 precipated ipoprotein Dawley rats at 0.4 mmol/kg dose(day+10).
Format: functional
Procedure, shortened: (§5)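 Cholesterol-fed male Sprague-Dawley rats, n = 6 per group, given compound or 0.25% methylcellulose orally twice daily for 14 days, and fasted 16-18 h before each bleed (days -1, +4, +7, +10, +14). Heparin-MnCl2 precipitable lipoprotein cholesterol was taken as serum total cholesterol minus α-lipoprotein cholesterol. It is reported as a ratio to α-LP cholesterol ± SD. Analysis was ANOVA with repeated measures and Duncan's test.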

Structure (SMILES) | Ratio
NC1=C(O)C(=O)C(c2ccc(Cl)cc2)O1 (centres undefined) | 7.13
O=C1OC(c2ccc(Cl)cc2)C(=O)C1=O (centres undefined) | 11.9
CCOC(=O)C(C)(C)Oc1ccc(Cl)cc1 [CLOFIBRATE] | 4.89

Test system: not listed separately
Experiment: Effect of compound was measured on serum heparin-MnCl2 precipated ipoprotein Dawley rats at 0.4 mmol/kg dose(day+4).
Format: functional
Procedure, shortened: as §5

Structure (SMILES) | Ratio
NC1=C(O)C(=O)C(c2ccc(Cl)cc2)O1 (centres undefined) | 3.43
O=C1OC(c2ccc(Cl)cc2)C(=O)C1=O (centres undefined) | 5.63
CCOC(=O)C(C)(C)Oc1ccc(Cl)cc1 [CLOFIBRATE] | 2.54

Test system: not listed separately
Experiment: Effect of compound was measured on serum heparin-MnCl2 precipated ipoprotein Dawley rats at 0.4 mmol/kg dose(day+7).
Format: functional
Procedure, shortened: as §5

Structure (SMILES) | Ratio
NC1=C(O)C(=O)C(c2ccc(Cl)cc2)O1 (centres undefined) | 5.59
O=C1OC(c2ccc(Cl)cc2)C(=O)C1=O (centres undefined) | 12.6
CCOC(=O)C(C)(C)Oc1ccc(Cl)cc1 [CLOFIBRATE] | 3.12

Test system: not listed separately
Experiment: Effect of compound was measured on serum heparin-MnCl2 precipated ipoprotein Dawley rats at 0.4 mmol/kg dose(day-1).
Format: functional
Procedure, shortened: as §5

Structure (SMILES) | Ratio
NC1=C(O)C(=O)C(c2ccc(Cl)cc2)O1 (centres undefined) | 3.65
O=C1OC(c2ccc(Cl)cc2)C(=O)C1=O (centres undefined) | 5.76
CCOC(=O)C(C)(C)Oc1ccc(Cl)cc1 [CLOFIBRATE] | 3.81

Test system: Rattus norvegicus
Experiment: Effect of compound was measured on serum total triglycerides in male Dawley rats at the dose of 0.4 mmol/kg (day+4).
Format: functional, organism-based
Procedure, shortened: as §3

Structure (SMILES) | Serum total triglycerides [mg/dL]
NC1=C(O)C(=O)C(c2ccc(Cl)cc2)O1 (centres undefined) | 147
O=C1OC(c2ccc(Cl)cc2)C(=O)C1=O (centres undefined) | 198
CCOC(=O)C(C)(C)Oc1ccc(Cl)cc1 [CLOFIBRATE] | 141

Test system: not listed separately
Experiment: Effect of compound on liver to body weight ratio in male Dawley rats at the dose of 0.4 mmol/kg
Format: functional
Procedure, shortened: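 Male Sprague-Dawley rats (180-210 g) were kept on a cholesterol-rich diet and dosed orally twice daily for 14 days in 0.25% methylcellulose; vehicle controls received the same; n = 6 per group. After a 16-18 h fast, rats were exsanguinated at day +14. Livers were removed, rinsed in ice-cold buffer, blotted and weighed, and related to body weight. Data were analysed by repeated-measures ANOVA with Duncan's multiple range test.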

Structure (SMILES) | Ratio
NC1=C(O)C(=O)C(c2ccc(Cl)cc2)O1 (centres undefined) | 4.1
O=C1OC(c2ccc(Cl)cc2)C(=O)C1=O (centres undefined) | 4
CCOC(=O)C(C)(C)Oc1ccc(Cl)cc1 [CLOFIBRATE] | 6.2

Test system: not listed separately
Experiment: Effect of compound was measured on serum heparin-MnCl2 precipated ipoprotein Dawley rats at 0.4 mmol/kg dose(day+14).
Format: functional
Procedure, shortened: as §5

Structure (SMILES) | Ratio
NC1=C(O)C(=O)C(c2ccc(Cl)cc2)O1 (centres undefined) | 6.31
O=C1OC(c2ccc(Cl)cc2)C(=O)C1=O (centres undefined) | 5.75
CCOC(=O)C(C)(C)Oc1ccc(Cl)cc1 [CLOFIBRATE] | 4.76
